# What was measured:
# Format in all cases: functional
# [1] = test system: Staphylococcus aureus; experiment: Antimicrobial activity against multidrug-resistant Staphylococcus aureus H.C. 21036 isolate after 20 hrs by twofold serial dilution technique; details: H.C. 21036, 20 h
# Outline: (§1)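 Twofold serial dilution MIC in agar plates against Gram-positive strains and multidrug-resistant clinical isolates. Inoculum applied was 10⁵ CFU/plate. Plates with culture medium plus DMSO served as negative control. MIC was read after incubation at 35 °C for 20 h.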
# [2] = test system: NCI-H292; experiment: Cytotoxicity against human NCI-H292 cells at 1.25 ug/mL after 72 hrs by MTT assay; details: NCI-H292, 72 h, read-out: GI
# Outline: (§2)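 MTT antiproliferative assay. Cells were diluted to 10⁵ cells/mL in 96-well plates and preincubated for 24 h at 37 °C in humid 5% CO₂. Compounds or vincristine (reference) were then added. Formazan was dissolved and OD read at 540 nm, compared with medium-only control cells. Run in triplicate.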
# [3] = test system: Staphylococcus; experiment: Antimicrobial activity against coagulase-negative Staphylococcus H.A.M. 338 isolate after 20 hrs by twofold serial dilution technique; details: H.A.M. 338, 20 h
# Outline: (§3)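 MIC was determined by twofold serial dilution. Bacteria were tested in plates at 10⁵ CFU/plate and read after 20 h. C. albicans was tested in tubes at 10³ CFU/tube and read after 48 h. All incubations were at 35 °C. Medium plus DMSO served as the negative control.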
# [4] = test system: Bacillus subtilis; experiment: Antimicrobial activity against Bacillus subtilis UFPEDA 16 after 20 hrs by twofold serial dilution technique; details: UFPEDA 16, 20 h; outline: as §3
# [5] = test system: Staphylococcus aureus; experiment: Antimicrobial activity against multidrug-resistant Staphylococcus aureus H.C. 20489 isolate after 20 hrs by twofold serial dilution technique; details: H.C. 20489, 20 h; outline: as §1
# [6] = test system: Micrococcus luteus; experiment: Antimicrobial activity against Micrococcus luteus UFPEDA 06 after 20 hrs by twofold serial dilution technique; details: UFPEDA 06, 20 h; outline: as §3
# [7] = test system: Mycolicibacterium smegmatis; experiment: Antimicrobial activity against Mycobacterium smegmatis UFPEDA 71 at 300 ug/disk after 24 hrs by disk diffusion method; details: UFPEDA 71, 24 h, read-out: IZ
# Outline: (§4)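 Preliminary screen by disk diffusion. Paper disks (6 mm) holding 300 µg of compound were placed on agar plates inoculated with a standardized microbial suspension. DMSO-only disks served as negative controls. A mean inhibition zone below 7 mm was scored as no sensitivity. Values are means, n = 3.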
# [8] = test system: Enterococcus faecalis; experiment: Antimicrobial activity against multidrug-resistant Enterococcus faecalis H.C. 21752 isolate after 20 hrs by twofold serial dilution technique; details: H.C. 21752, 20 h; outline: as §1
# [9] = test system: Pseudomonas aeruginosa; experiment: Antimicrobial activity against Pseudomonas aeruginosa UFPEDA 39 at 300 ug/disk after 24 hrs by disk diffusion method; details: UFPEDA 39, 24 h, read-out: IZ; outline: as §4
# [10] = test system: NCI-H292; experiment: Cytotoxicity against human NCI-H292 cells at 10 ug/mL after 72 hrs by MTT assay; details: NCI-H292, 72 h, read-out: GI; outline: as §2
# [11] = test system: Staphylococcus aureus; experiment: Antimicrobial activity against Staphylococcus aureus UFPEDA 01 after 20 hrs by twofold serial dilution technique; details: UFPEDA 01, 20 h; outline: as §1
# [12] = test system: HEp-2; experiment: Cytotoxicity against human Hep2 cells at 5 ug/mL after 72 hrs by MTT assay; details: HEp-2, 72 h, read-out: GI; outline: as §2
# [13] = test system: Enterococcus faecalis; experiment: Antimicrobial activity against Enterococcus faecalis UFPEDA 138 at 300 ug/disk after 24 hrs by disk diffusion method; details: UFPEDA 138, 24 h, read-out: IZ; outline: as §4
# [14] = test system: Staphylococcus aureus; experiment: Antimicrobial activity against multidrug-resistant Staphylococcus aureus H.C. 20905 isolate after 20 hrs by twofold serial dilution technique; details: H.C. 20905, 20 h; outline: as §1
# [15] = test system: Staphylococcus aureus; experiment: Antimicrobial activity against Staphylococcus aureus UFPEDA 01 at 300 ug/disk after 24 hrs by disk diffusion method; details: UFPEDA 01, 24 h, read-out: IZ; outline: as §4
# [16] = test system: Escherichia coli; experiment: Antimicrobial activity against Escherichia coli UFPEDA 224 at 300 ug/disk after 24 hrs by disk diffusion method; details: UFPEDA 224, 24 h, read-out: IZ; outline: as §4
# [17] = test system: Enterococcus faecalis; experiment: Antimicrobial activity against Enterococcus faecalis UFPEDA 138 after 20 hrs by twofold serial dilution technique; details: UFPEDA 138, 20 h; outline: as §3
# [18] = test system: HEp-2; experiment: Cytotoxicity against human Hep2 cells at 2.5 ug/mL after 72 hrs by MTT assay; details: HEp-2, 72 h, read-out: GI; outline: as §2
# [19] = test system: Staphylococcus aureus; experiment: Antimicrobial activity against multidrug-resistant Staphylococcus aureus H.C. 21141 isolate after 20 hrs by twofold serial dilution technique; details: H.C. 21141, 20 h; outline: as §1
# [20] = test system: NCI-H292; experiment: Cytotoxicity against human NCI-H292 cells at 2.5 ug/mL after 72 hrs by MTT assay; details: NCI-H292, 72 h, read-out: GI; outline: as §2
# [21] = test system: Candida albicans; experiment: Antimicrobial activity against Candida albicans UFPEDA 1007 after 48 hrs by twofold serial dilution technique; details: UFPEDA 1007, 48 h; outline: as §3
# [22] = test system: Bacillus subtilis; experiment: Antimicrobial activity against Bacillus subtilis UFPEDA 16 at 300 ug/disk after 24 hrs by disk diffusion method; details: UFPEDA 16, 24 h, read-out: IZ; outline: as §4
# [23] = test system: Candida albicans; experiment: Antimicrobial activity against Candida albicans UFPEDA 1007 at 300 ug/disk after 48 hrs by disk diffusion method; details: UFPEDA 1007, 48 h, read-out: IZ; outline: as §4
# [24] = test system: Enterococcus faecalis; experiment: Antimicrobial activity against multidrug-resistant Enterococcus faecalis H.C. 24962 isolate after 20 hrs by twofold serial dilution technique; details: H.C. 24962, 20 h; outline: as §1
# [25] = test system: Micrococcus luteus; experiment: Antimicrobial activity against Micrococcus luteus UFPEDA 06 at 300 ug/disk after 24 hrs by disk diffusion method; details: UFPEDA 06, 24 h, read-out: IZ; outline: as §4
# [26] = test system: HEp-2; experiment: Cytotoxicity against human Hep2 cells at 1.25 ug/mL after 72 hrs by MTT assay; details: HEp-2, 72 h, read-out: GI; outline: as §2
# [27] = test system: Staphylococcus aureus; experiment: Antimicrobial activity against multidrug-resistant Staphylococcus aureus H.C. 20981 isolate after 20 hrs by twofold serial dilution technique; details: H.C. 20981, 20 h; outline: as §1
# [28] = test system: HEp-2; experiment: Cytotoxicity against human Hep2 cells at 10 ug/mL after 72 hrs by MTT assay; details: HEp-2, 72 h, read-out: GI; outline: as §2
# [29] = test system: Mycolicibacterium smegmatis; experiment: Antimicrobial activity against Mycobacterium smegmatis UFPEDA 71 after 20 hrs by twofold serial dilution technique; details: UFPEDA 71, 20 h; outline: as §3
# [30] = test system: Serratia marcescens; experiment: Antimicrobial activity against Serratia marcescens UFPEDA 398 at 300 ug/disk after 24 hrs by disk diffusion method; details: UFPEDA 398, 24 h, read-out: IZ; outline: as §4
# [31] = test system: Enterococcus faecalis; experiment: Antimicrobial activity against multidrug-resistant Enterococcus faecalis H.C. 24708 isolate after 20 hrs by twofold serial dilution technique; details: H.C. 24708, 20 h; outline: as §1
# [32] = test system: NCI-H292; experiment: Cytotoxicity against human NCI-H292 cells at 5 ug/mL after 72 hrs by MTT assay; details: NCI-H292, 72 h, read-out: GI; outline: as §2
# [33] = test system: Enterococcus faecalis; experiment: Antimicrobial activity against multidrug-resistant Enterococcus faecalis H.C. 21944 isolate after 20 hrs by twofold serial dilution technique; details: H.C. 21944, 20 h; outline: as §1
# [34] = test system: Staphylococcus aureus; experiment: Antimicrobial activity against multidrug-resistant Staphylococcus aureus H.C. 20794 isolate after 20 hrs by twofold serial dilution technique; details: H.C. 20794, 20 h; outline: as §1
# [35] = test system: Staphylococcus; experiment: Antimicrobial activity against coagulase-negative Staphylococcus H.A.M. 278 isolate after 20 hrs by twofold serial dilution technique; details: H.A.M. 278, 20 h; outline: as §3
Compound,MIC [1],inhibition of growth at 1.25 µg/mL [2],MIC [3],MIC [4],MIC [5],MIC [6],zone of inhibition at 300 µg/disc [7],MIC [8],zone of inhibition at 300 µg/disc [9],inhibition of growth at 10 µg/mL [10],MIC [11],inhibition of growth at 5 µg/mL [12],zone of inhibition at 300 µg/disc [13],MIC [14],zone of inhibition at 300 µg/disc [15],zone of inhibition at 300 µg/disc [16],MIC [17],inhibition of growth at 2.5 µg/mL [18],MIC [19],inhibition of growth at 2.5 µg/mL [20],further results
O=C1NC(=S)/C(=C/c2cc(Cl)cc(Cl)c2Cl)S1,2 µg/mL,14.2%,2 µg/mL,2 µg/mL,2 µg/mL,4 µg/mL,< 7 mm,4 µg/mL,< 7 mm,40.5%,4 µg/mL,22.8%,19 mm,2 µg/mL,16 mm,< 7 mm,2 µg/mL,21.8%,2 µg/mL,33%,MIC [21]: 64 µg/mL; zone of inhibition at 300 µg/disc [22]: < 7 mm; zone of inhibition at 300 µg/disc [23]: < 7 mm; MIC [24]: 4 µg/mL; zone of inhibition at 300 µg/disc [25]: 21 mm; inhibition of growth at 1.25 µg/mL [26]: 12.6%; MIC [27]: 2 µg/mL; inhibition of growth at 10 µg/mL [28]: 23.5%; MIC [29]: 32 µg/mL; zone of inhibition at 300 µg/disc [30]: < 7 mm; MIC [31]: 4 µg/mL; inhibition of growth at 5 µg/mL [32]: 39.7%; MIC [33]: 4 µg/mL; MIC [34]: 2 µg/mL; MIC [35]: 2 µg/mL
O=C1NC(=S)/C(=C/c2ccccc2Cl)S1,2 µg/mL,10.6%,8 µg/mL,16 µg/mL,2 µg/mL,16 µg/mL,20 mm,16 µg/mL,< 7 mm,45%,4 µg/mL,5.97%,16 mm,2 µg/mL,25 mm,< 7 mm,16 µg/mL,-11.5%,8 µg/mL,19.9%,MIC [21]: 32 µg/mL; zone of inhibition at 300 µg/disc [22]: 17 mm; zone of inhibition at 300 µg/disc [23]: 12 mm; MIC [24]: 32 µg/mL; zone of inhibition at 300 µg/disc [25]: 18 mm; inhibition of growth at 1.25 µg/mL [26]: -11.3%; MIC [27]: 4 µg/mL; inhibition of growth at 10 µg/mL [28]: 21.1%; MIC [29]: 16 µg/mL; zone of inhibition at 300 µg/disc [30]: < 7 mm; MIC [31]: 16 µg/mL; inhibition of growth at 5 µg/mL [32]: 34.2%; MIC [33]: 32 µg/mL; MIC [34]: 2 µg/mL; MIC [35]: 32 µg/mL

# Reference: ChEMBL document CHEMBL1158358, “Synthesis, antimicrobial and cytotoxic activities of some 5-arylidene-4-thioxo-thiazolidine-2-ones” (Eur J Med Chem, 2009)
